In ChEMBL document CHEMBL3286393 (J Med Chem, 2014):
Active and inactive are the calls of the source. No cut-off for these calls is given here.

What was measured:
[1] = system: Mus musculus; assay: Antiinflammatory activity in zymosan-induced peritonitis CD1 mouse model assessed as suppression of MPO activity at 1 mg/kg, ip administered 30 mins before challenge measured 4 hrs post zymosan challenge relative to control; format: functional; conditions: route intraperitoneal
Procedure, shortened: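 In male CD-1 mice (n = 5−11 per group), dose was given ip in 2% DMSO/saline 30 min before ip zymosan (2 mg/mL, 0.5 mL). Lavage 4 h later. Pelleted exudate cells disrupted; supernatant mixed with 0.167 mg/mL o-dianisidine and 0.0005% H2O2 in PBS, read kinetically by absorbance. U/mL from human neutrophil MPO calibration; % inhibition vs vehicle.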

[2] = system: Mus musculus; assay: Antiinflammatory activity in zymosan-induced peritonitis CD1 mouse model assessed as suppression of LTB4 level at 1 mg/kg, ip administered 30 mins before challenge measured 4 hrs post zymosan challenge relative to control v
[3] = system: Mus musculus; assay: Antiinflammatory activity in zymosan-induced peritonitis CD1 mouse model assessed as suppression of neutrophil infiltration at 1 mg/kg, ip administered 30 mins before challenge measured 4 hrs post zymosan challenge relative to control; format: functional; conditions: route intraperitoneal
Procedure, shortened: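 Zymosan peritonitis in male CD-1 mice (n = 5−11): ip dose in 2% DMSO/saline 30 min before ip zymosan. Peritoneal lavage with 3 mL cold PBS at 4 h. Exudate cells counted by light microscopy in a Burker chamber after trypan blue staining; % inhibition vs vehicle.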

[4] = biological target: T1, Prostaglandin G/H synthase 1 (Ovis aries) (UniProt P05979); assay: Inhibition of purified ovine COX-1 assessed as residual activity by measuring formation of 12-HHT from arachidonic acid preincubated at 10 uM for 5 mins before substrate addition measured after 5 mins by HPLC analysis relative to control; values are per cent of control
T1 sequence (whole entry): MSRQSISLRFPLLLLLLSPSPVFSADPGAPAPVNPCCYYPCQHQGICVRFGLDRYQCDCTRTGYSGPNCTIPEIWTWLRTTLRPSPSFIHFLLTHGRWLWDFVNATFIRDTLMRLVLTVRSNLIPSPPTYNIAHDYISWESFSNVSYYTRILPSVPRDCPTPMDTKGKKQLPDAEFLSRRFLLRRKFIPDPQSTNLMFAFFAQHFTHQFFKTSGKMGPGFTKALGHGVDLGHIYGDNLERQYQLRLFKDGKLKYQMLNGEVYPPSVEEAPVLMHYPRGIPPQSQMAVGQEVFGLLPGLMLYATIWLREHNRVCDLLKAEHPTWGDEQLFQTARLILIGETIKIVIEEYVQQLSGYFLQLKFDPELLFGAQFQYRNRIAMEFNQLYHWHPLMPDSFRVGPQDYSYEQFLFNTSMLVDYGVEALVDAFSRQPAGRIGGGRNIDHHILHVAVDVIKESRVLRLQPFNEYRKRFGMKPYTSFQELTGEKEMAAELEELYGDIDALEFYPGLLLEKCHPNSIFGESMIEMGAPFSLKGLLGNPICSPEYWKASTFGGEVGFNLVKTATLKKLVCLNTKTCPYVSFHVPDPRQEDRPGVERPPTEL

[5] = biological target: T2, Prostaglandin E synthase (Homo sapiens, UniProt O14684); assay: Inhibition of mPGES1-mediated PGE2 production in microsomes of IL-1beta stimulated human A549 cells preincubated for 15 mins by RP-HPLC analysis; format: cell-based
T2 sequence (O14684 whole entry): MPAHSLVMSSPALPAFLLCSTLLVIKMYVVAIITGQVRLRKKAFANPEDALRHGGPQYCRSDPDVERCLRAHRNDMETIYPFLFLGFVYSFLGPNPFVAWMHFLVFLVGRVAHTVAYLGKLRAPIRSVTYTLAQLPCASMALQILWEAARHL
Procedure, shortened: (§1)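 mPGES-1 source: microsomes of A549 cells treated 48 h with IL-1β 2 ng/mL, at 25−50 μg protein/mL in 0.1 M potassium phosphate pH 7.4 with 2.5 mM glutathione. Compound preincubation 15 min at 4 °C; PGH2 (20 μM final) for 1 min; FeCl2/citric acid stop with 11β-PGE2 internal standard. PGE2 by RP-HPLC.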

[6] = biological target: T3, Prostaglandin E synthase (Homo sapiens) (UniProt O14684); assay: Inhibition of mPGES1-mediated PGE2 formation in LPS-stimulated human monocytes preincubated for 15 mins before arachidonic acid substrate addition measured after 30 mins by UPLC-MS/MS analysis; format: cell-based
T3 sequence (whole entry): T2 sequence (O14684 whole entry)
Procedure, shortened: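 Fresh human monocytes (adherence-isolated, >85% CD14+; 5 × 10⁶/well) primed with LPS 1 μg/mL for 24 h. Washed, 15 min preincubation, then 2.5 μM A23187 plus 20 μM arachidonic acid for 30 min. Eicosanoids extracted and measured by UPLC-MS/MS, normalized to PGB1 as relative intensities. Two to three independent experiments.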

[7] = system: PBMC; assay: Cytotoxicity against human PBMCs assessed as cell viability after 24 hrs by MTT assay; format: cell-based
Procedure, shortened: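 Human PBMC (2 × 10⁵/well), 24 h exposure. MTT then 4 h at 37 °C in darkness. Formazan solubilized with 10% SDS in 20 mM HCl; absorbance 550 nm. Viability relative to untreated cells; IC50 derived.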

[8] = system: LNCaP; assay: Cytotoxicity against human LNCAP cells assessed as cell viability after 24 hrs by MTT assay; format: cell-based
Procedure, shortened: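 LNCaP seeded at 10⁴ cells/well and exposed 24 h. MTT added, then 4 h at 37 °C, 5% CO2, dark. Medium removed and formazan dissolved in DMSO; absorbance at 570 nm.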

[9] = biological target: T4, Prostaglandin G/H synthase 1 (Homo sapiens, UniProt P23219); assay: Inhibition of COX1-mediated PGE2 production in human platelets assessed as residual activity by measuring formation of 12-HHT from arachidonic acid preincubated at 10 uM for 5 mins measured after 5 mins by RP-HPLC analysis relative to control
Procedure, shortened: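 Washed human platelets, 10⁸/mL in PBS pH 7.4 with 1 mM CaCl2: 5 min compound preincubation at room temperature, then 1 min at 37 °C. Arachidonic acid 5 μM added; 5 min at 37 °C. 12-HHT extracted and measured by RP-HPLC.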

[10] = system: Radical scavenging activity; assay: Antioxidant activity assessed as DPPH free radical scavenging activity at 10 uM after 30 mins […] by spectrophotometric analysis; format: functional
[11] = biological target: T5, Polyunsaturated fatty acid 5-lipoxygenase (Homo sapiens, UniProt P09917); assay: Inhibition of 5-LO in human neutrophils using arachidonic acid as substrate preincubated for 15 mins measured after 10 mins by HPLC analysis
T5 sequence (P09917 whole entry): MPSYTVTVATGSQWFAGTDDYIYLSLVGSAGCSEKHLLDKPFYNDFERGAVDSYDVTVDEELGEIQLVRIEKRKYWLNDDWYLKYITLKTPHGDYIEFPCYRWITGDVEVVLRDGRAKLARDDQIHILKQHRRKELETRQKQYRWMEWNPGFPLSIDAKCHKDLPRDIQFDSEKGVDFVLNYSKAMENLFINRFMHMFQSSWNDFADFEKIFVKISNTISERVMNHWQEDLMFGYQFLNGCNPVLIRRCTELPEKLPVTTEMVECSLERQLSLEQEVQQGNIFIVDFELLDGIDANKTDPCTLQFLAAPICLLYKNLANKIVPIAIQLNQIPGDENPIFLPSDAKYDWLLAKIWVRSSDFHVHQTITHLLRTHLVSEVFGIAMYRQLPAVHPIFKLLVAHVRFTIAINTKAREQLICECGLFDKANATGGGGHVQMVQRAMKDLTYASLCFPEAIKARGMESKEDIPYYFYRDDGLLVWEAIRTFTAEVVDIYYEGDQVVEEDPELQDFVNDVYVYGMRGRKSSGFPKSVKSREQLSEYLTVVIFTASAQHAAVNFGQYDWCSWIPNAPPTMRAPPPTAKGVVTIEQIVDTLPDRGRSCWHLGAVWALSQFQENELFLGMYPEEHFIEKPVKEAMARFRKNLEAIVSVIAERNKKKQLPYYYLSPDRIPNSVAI
Procedure, shortened: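 Fresh human neutrophils, 1 × 10⁷/mL in PBS pH 7.4 with 1 mM CaCl2 and 1 mg/mL glucose, preincubated 15 min at 37 °C. LTB4, its all-trans isomers and 5-H(P)ETE by HPLC.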

[12] = biological target: T6, Polyunsaturated fatty acid lipoxygenase ALOX12 (Homo sapiens) (UniProt P18054); assay: Inhibition of 12-LO in human neutrophils assessed as residual activity relative to control; conditions: values are per cent of control
T6 sequence (whole entry): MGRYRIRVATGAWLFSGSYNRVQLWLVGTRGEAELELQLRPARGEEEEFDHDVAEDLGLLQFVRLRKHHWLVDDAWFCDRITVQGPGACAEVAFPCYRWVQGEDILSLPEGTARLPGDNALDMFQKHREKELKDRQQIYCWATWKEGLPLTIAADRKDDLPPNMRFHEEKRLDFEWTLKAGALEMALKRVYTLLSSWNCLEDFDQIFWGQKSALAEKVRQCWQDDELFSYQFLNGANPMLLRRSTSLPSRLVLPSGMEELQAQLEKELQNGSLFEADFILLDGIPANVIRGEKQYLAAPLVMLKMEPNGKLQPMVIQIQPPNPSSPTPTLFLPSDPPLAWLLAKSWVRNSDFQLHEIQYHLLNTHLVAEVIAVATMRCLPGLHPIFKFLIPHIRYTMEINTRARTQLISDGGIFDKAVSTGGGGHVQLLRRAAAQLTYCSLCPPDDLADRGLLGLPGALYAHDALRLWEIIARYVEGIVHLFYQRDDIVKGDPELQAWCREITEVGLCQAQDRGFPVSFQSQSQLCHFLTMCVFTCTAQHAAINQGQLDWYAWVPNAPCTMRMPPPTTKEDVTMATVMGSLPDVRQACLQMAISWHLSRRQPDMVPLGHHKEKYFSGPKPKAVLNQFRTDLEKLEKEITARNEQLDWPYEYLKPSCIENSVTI

[13] = biological target: T5, Polyunsaturated fatty acid 5-lipoxygenase; assay: Inhibition of human recombinant 5-LO expressed in Escherichia coli Bl21 (DE3) using arachidonic acid as substrate preincubated for 10 mins measured after 10 mins by RP-HPLC analysis
Procedure, shortened: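 5-LO expressed from pT3-5LO in E. coli BL21(DE3), semi-purified on ATP-agarose, diluted in PBS with 1 mM EDTA and 1 mM ATP. Preincubated with compound 10 min at 4 °C, then 30 s at 37 °C. Started with 2 mM CaCl2 plus 20 μM arachidonic acid; 10 min at 37 °C; ice-cold methanol stop. Three to four experiments.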

[14] = Aqueous stability of the compound in at 2 uM in 10 mM aqueous ammonium bicarbonate at pH 7.9 assessed as formation of trans-6-(4'-hydroxy-3'-methoxyphenyl)-2,4-dioxo-5-hexenal measured as residual amount of compound by reversed phase liquid chromatography-coupled mass spectrometry; format: physicochemical; conditions: buffer, pH 7.9, 2 µM
Procedure, shortened: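 Compounds at 2 μM in 10 mM aqueous ammonium bicarbonate pH 7.9, incubated 30 min at 37 °C. Analysed by UPLC-MS on a C18 column, gradient acetonitrile/water with 0.07% formic acid, at 0.7 mL/min. Residual amount given as % of control; three to four independent experiments.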

[15] = biological target: T4, Prostaglandin G/H synthase 1; assay: Inhibition of COX1-mediated […] in human platelets assessed as residual activity by measuring formation of 12-HHT from arachidonic acid preincubated at 10 uM for 5 mins measured after 5 mins by RP-HPLC analysis relative to control; values are per cent of control
[16] = biological target: T3, Prostaglandin E synthase (Homo sapiens); assay: Inhibition of mPGES1-mediated PGE2 production in microsomes of IL-1beta stimulated human A549 cells assessed as residual activity preincubated at 10 uM for 15 mins by RP-HPLC analysis relative to control; format: cell-based; procedure, shortened: as §1
[17] = biological target: T1, Prostaglandin G/H synthase 1 (Ovis aries); assay: Inhibition of purified ovine COX-1 assessed as residual activity by measuring formation of 12-HHT from arachidonic acid preincubated at 10 uM for 5 mins before substrate addition measured after 5 mins by HPLC analysis relative to control
Procedure, shortened: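 Purified ovine COX-1 (50 units) in 100 mM Tris pH 8 with 5 mM glutathione, 5 μM hemoglobin and 100 μM EDTA. Preincubated 5 min at 4 °C then 1 min at 37 °C. 5 μM arachidonic acid added; 12-HHT extracted after 5 min and measured by HPLC. Residual activity at 10 μM, three independent experiments.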

T4 sequence (P23219 whole entry): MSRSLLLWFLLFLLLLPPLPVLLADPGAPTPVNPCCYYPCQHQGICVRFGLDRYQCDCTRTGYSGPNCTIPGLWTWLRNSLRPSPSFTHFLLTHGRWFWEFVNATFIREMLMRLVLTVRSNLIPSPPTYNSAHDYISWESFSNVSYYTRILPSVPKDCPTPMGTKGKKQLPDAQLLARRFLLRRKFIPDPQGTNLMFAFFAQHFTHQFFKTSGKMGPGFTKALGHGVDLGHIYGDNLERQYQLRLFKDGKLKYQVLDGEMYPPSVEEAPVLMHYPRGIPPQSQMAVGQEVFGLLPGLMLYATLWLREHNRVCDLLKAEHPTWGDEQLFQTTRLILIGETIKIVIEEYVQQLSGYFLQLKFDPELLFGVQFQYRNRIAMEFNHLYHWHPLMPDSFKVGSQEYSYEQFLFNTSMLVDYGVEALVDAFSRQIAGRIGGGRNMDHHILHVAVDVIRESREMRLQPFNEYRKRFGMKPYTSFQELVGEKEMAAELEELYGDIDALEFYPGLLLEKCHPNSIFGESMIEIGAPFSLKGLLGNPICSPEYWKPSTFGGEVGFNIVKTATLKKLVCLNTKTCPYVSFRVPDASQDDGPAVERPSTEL

## CC(C)c1ccc2c(c1)c(SC(C)(C)C)c(CC(C)(C)C(=O)O)n2Cc1ccc(Cl)cc1
[1]
  inhibition in vivo at 1 mg/kg: 41%
[2]
  inhibition in vivo at 1 mg/kg: 63%
[3]
  inhibition in vivo at 1 mg/kg: 41%

## COc1ccc2c(c1)c(CC(=O)O)c(C)n2C(=O)c1ccc(Cl)cc1
[4]
  residual activity: 25%

## Clc1ccccc1-c1nc2c3ccccc3c3ccccc3c2[nH]1
[5]; read-out: IC50
  IC50: 20 nM
[6]
  inhibition: Active

## COc1cc(CCC(=O)CC(=O)CCc2cc(CCC(C)C)c(O)c(OC)c2)cc(CCC(C)C)c1O
[5]; a549
  IC50: Not Active
[7]
  IC50: > 50000 nM
[8]
  IC50: > 50000 nM
[9]
  inhibition: inactive
[10]
  Activity: 71.9%
[11]
  IC50: 2900 nM
[4]
  residual activity: 82.7%
[12]
  residual activity: 76.4%
[13]
  IC50: 400 nM
[14]
  Stability: 87.4%

## COc1cc(/C=C/C(=O)/C=C/c2cc(F)c(O)c(OC)c2)cc(F)c1O
[15]
  residual activity: 65.2%
[7]
  IC50: > 50000 nM
[8]
  IC50: 25100 nM
[10]
  Activity: 80.5%
[11]
  IC50: 8100 nM
[12]
  residual activity: 67.7%
[13]
  IC50: 600 nM
[14]
  Stability: Unstable
[16]
  Activity: 58.8%
[17]
  inhibition: inactive

## COc1cc(/C=C/C(=O)CC(=O)/C=C/c2cc(CCC(C)C)c(O)c(OC)c2)cc(CCC(C)C)c1O
[9]
  inhibition: inactive
[10]
  Activity: 64.3%
[11]
  IC50: 80200 nM
[12]
  residual activity: 75.7%
[13]
  IC50: 2800 nM
[14]
  Stability: Unstable
[16]
  Activity: 71.7%
[17]
  inhibition: inactive

## O=C1O[C@H]([C@@H](O)CO)C(O)=C1O
[10]
  Activity: 20.4%
